For test [1], the species on record is Mus musculus. As to the kind of experiment: Stimulation of prostanoid receptor-mediated cAMP accumulation in Charles River CD-1 mouse ovary at 10 ug/ml after 30 mins relative to control. Type of test: tissue-based. The settings on record: Female gonad. The procedure, abridged: (§1)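 Mouse ovaries incubated 1 h at 37 °C with shaking to build an intracellular ATP-14C pool. Then 0.2 ml 0.05 M theophylline in 0.15 M NaCl and test compound in Me2SO were added, followed by 30 min at 37 °C. Stopped with 10% trichloroacetic acid and homogenized. cAMP-14C was isolated from the supernatant ending with paper chromatography. Result is fold increase, treated over untreated ovaries.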
A general note: Changes in cAMP serve as a functional read-out for many G protein-coupled receptors.

The species entered for test [2] is Mus musculus. As to the kind of experiment: Stimulation of prostanoid receptor-mediated cAMP accumulation in Charles River CD-1 mouse ovary at 25 ug/ml after 30 mins relative to control. Type of test: tissue-based. To be noted: Female gonad. In outline: as §1
Test [3] is filed under the species Mus musculus. As to the kind of experiment: Stimulation of prostanoid receptor-mediated cAMP accumulation in Charles River CD-1 mouse ovary at 100 ug/ml after 30 mins relative to control. Type of test: tissue-based. To be noted: Female gonad. The procedure, abridged: as §1
Test [4] is filed under the species Mus musculus. As to the kind of experiment: Stimulation of prostanoid receptor-mediated cAMP accumulation in Charles River CD-1 mouse ovary at 0.05 ug/ml after 30 mins relative to control. Type of test: tissue-based. The settings on record: Female gonad. The procedure, abridged: as §1
Test [5] is filed under the species Mus musculus. As to the kind of experiment: Stimulation of prostanoid receptor-mediated cAMP accumulation in Charles River CD-1 mouse ovary at 0.1 ug/ml after 30 mins relative to control. Type of test: tissue-based. To be noted: Female gonad. The procedure, abridged: as §1
Test [6] is filed under the species Mus musculus. As to the kind of experiment: Stimulation of prostanoid receptor-mediated cAMP accumulation in Charles River CD-1 mouse ovary at 1 ug/ml after 30 mins relative to control. Type of test: tissue-based. The settings on record: Female gonad. The procedure, abridged: as §1
Another test has as its system Canis familiaris. As to the kind of experiment: Increase in renal blood flow in anesthetized dog at 0.25 mg/kg/min infused into thoracic aorta (reference value: 188 ml/min). The format is functional, Canis lupus familiaris.

As for `CCCCCC(O)CCCN(C#N)CCCCCCC(=O)O` (stereo not drawn), the fold change (FC) in the test listed under Mus musculus [1] amounted to 4; in the test filed under Mus musculus [2], 18; in the test filed under Mus musculus [3] it was 31.

Regarding `CCCCC[C@H](O)/C=C/[C@H]1[C@H](O)CC(=O)[C@@H]1CCCCCCC(=O)O`, the fold change (FC) came out at 29 in the test filed under Mus musculus [4], 25 in the test filed under Mus musculus [5] and 54 in the test filed under Mus musculus [6].

Consider `CCCCCC(O)/C=C/CN(CCCCCCC(=O)O)C(N)=O` (stereo not drawn), for which the fold change (FC) in the test filed under Mus musculus [1] was 14; in the test listed under Mus musculus [2], 19; in the test listed under Mus musculus [3], 26.

`CCCCCC(O)CCCN(CCCCCCC(=O)O)C(C)=O` (stereo not drawn): the fold change (FC) stood at 10 in the test listed under Mus musculus [1], 17 in the test listed under Mus musculus [2] and 17 in the test listed under Mus musculus [3].

In the case of `CCCCCC(C)(O)CCCN(CCCCCCC(=O)O)C(N)=O` (stereo not drawn), the fold change (FC) came to 3 in the test listed under Mus musculus [1], 8 in the test filed under Mus musculus [2] and 22 in the test listed under Mus musculus [3].

On to `CCCCCCCCC(C)N(CCCCCCC(=O)O)C(N)=O` (stereo not drawn), for which the fold change (FC) in the test filed under Mus musculus [1] came out at 9; in the test listed under Mus musculus [2], 16; in the test listed under Mus musculus [3] it was 17.

Turning to `CCCCCC(O)CCCN(CCCCCCC(=O)[O-])C(N)=O.[Na+]` (stereo not drawn), the fold change (FC) in the test filed under Mus musculus [1] was 23; in the test listed under Mus musculus [2], 43; in the test listed under Mus musculus [3] it was 40; in the test filed under Mus musculus [6] it was 2. Also, the Activity in the test with Canis familiaris was found to be 258 mL/min.

For the molecule `CCCCCCCCC(c1ccccc1)N(CCCCCCC(=O)O)C(C)=O` (stereo not drawn), the fold change (FC) in the test filed under Mus musculus [2] and in the test listed under Mus musculus [3] was 1 each time.

For the molecule `CCCCC[C@H](O)CC[C@H]1CCC(=O)[C@@H]1CCCCCCC(=O)O`, the figures for the fold change (FC) in the test filed under Mus musculus [1], in the test filed under Mus musculus [2] and in the test listed under Mus musculus [6] were 25, 26 and 10, respectively.

As for `CCCCCCCCCN(CCCCCCC(=O)O)C(N)=O`, the fold change (FC) in the test listed under Mus musculus [1] was determined as 15; in the test listed under Mus musculus [2] it was 16; in the test filed under Mus musculus [3] it was 25.

On to `C=CC(=O)N(CCCCCCCCC)CCCCCCC(=O)O`, for which the fold change (FC) in the test listed under Mus musculus [1] came out at 2; in the test filed under Mus musculus [2], 7; in the test filed under Mus musculus [3], 11.

As for `CCCCCC(O)CCCN(CCCCCCC(=O)O)C(N)=S` (stereo not drawn), the fold change (FC) in the test filed under Mus musculus [1] was 4; in the test filed under Mus musculus [2], 16; in the test filed under Mus musculus [3] it was 26.

As for `CCCCCC(O)CCCC(CCCCCCC(=O)O)C(C)=O` (stereo not drawn), the fold change (FC) in the test filed under Mus musculus [1] amounted to 11; in the test listed under Mus musculus [2] it was 14; in the test listed under Mus musculus [3], 23; in the test listed under Mus musculus [6] it was 2.

In the case of `CCCCCCCCC(C)N(CCCCCCC(=O)O)C(C)=O` (stereo not drawn), the values for the fold change (FC) in the test filed under Mus musculus [2] and in the test filed under Mus musculus [3] were 3 and 4, respectively.

(Values after ChEMBL document CHEMBL3272077, “11,12-Secoprostaglandins. 2. N-acyl-N-alkyl-7-aminoheptanoic acids” (1977).)
